In ChEMBL document CHEMBL4033712, “Synthesis and biological evaluation of new C-12(α/β)-(N-) sulfamoyl-phenylamino-14-deoxy-andrographolide derivatives as potent anti-cancer agents” (Bioorg Med Chem Lett, 2017):

Columns and labels:
Malme-3M = assay: Growth inhibition of human MALME-3M cells incubated for 48 hrs by sulforhodamine B assay; assay type: functional
How it was run: (§1)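 NCI-60 five-dose screen at 0.01, 0.1, 1, 10 and 100 µM, 48 h incubation, sulforhodamine B end point. GI50 (50% decrease in net growth), TGI (total growth inhibition) and LC50 (net 50% loss of initial cells) taken from log concentration versus % growth inhibition curves.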

CAKI-1 = assay: Growth inhibition of human Caki1 cells incubated for 48 hrs by sulforhodamine B assay; assay type: functional; conditions: CAKI-1, 48 h; for CC50: read-out: LC50 (the source's name); how it was run: as §1
RXF 393 = assay: Growth inhibition of human RXF393 cells incubated for 48 hrs by sulforhodamine B assay; assay type: functional; conditions: RXF 393, 48 h; for CC50: read-out: LC50 (the source's name)
How it was run: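 NCI 60 human tumour cell line panel, five-dose study at 0.01, 0.1, 1, 10 and 100 µM, 48 h incubation. Sulforhodamine B protein-binding dye end point. GI50 (50% decrease in net cell growth), TGI (total growth inhibition) and LC50 (net 50% loss of initial cells) read from log concentration versus % growth inhibition curves.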

[1] = (§2) Growth inhibition of human NHDF after 72 hrs by CellTiter-Glo luminescent cell viability assay; assay type: cell-based; conditions: NHDF cells
NHDF = assay: as §2; assay type: cell-based; conditions: nhdf, 72 h

| Compound | GI50 (Malme-3M) | TGI (Malme-3M) | GI50 (CAKI-1) | TGI (CAKI-1) | CC50 (CAKI-1) | GI50 (RXF 393) | TGI (RXF 393) | CC50 (RXF 393) | CC50 (Malme-3M; read-out: LC50 (the source's name)) | GI50 at 72 h [1] | LC50 (NHDF) | growth inhibition (GI) (NHDF) |
| --- | --- | --- | --- | --- | --- | --- | --- | --- | --- | --- | --- | --- |
| C=C1CC[C@@H]2[C@](C)(COC(C)=O)[C@H](OC(C)=O)CC[C@@]2(C)[C@H]1CC(Nc1ccc(S(=O)(=O)Nc2cc(C)on2)cc1)C1=CCOC1=O (stereo partly drawn) | 1.89 µM | 4 µM | 4.14 µM | 14.7 µM | 38.6 µM | 2.05 µM | 3.84 µM | 7.22 µM |  |  |  |  |
| C=C1CC[C@@H]2[C@](C)(COC(C)=O)[C@H](OC(C)=O)CC[C@@]2(C)[C@H]1CC(Nc1ccc(S(=O)(=O)Nc2ccc(Cl)nn2)cc1)C1=CCOC1=O (stereo partly drawn) | 1.72 µM | 3.9 µM | 2.28 µM | 100 µM | 31.7 µM | 1.77 µM | 3.29 µM | 6.14 µM | 8.84 µM | 1.54 µM | 3.496358 µM |  |
| C=C1CC[C@@H]2[C@](C)(COC(C)=O)[C@H](OC(C)=O)CC[C@@]2(C)[C@H]1CC(Nc1ccc(S(=O)(=O)Nc2ncccn2)cc1)C1=CCOC1=O (stereo partly drawn) |  |  | 1.74 µM | 4.04 µM | 9.39 µM | 1.95 µM | 3.58 µM | 6.6 µM |  |  |  | Non-Toxic |
| C=C1CC[C@@H]2[C@](C)(COC(C)=O)[C@H](OC(C)=O)CC[C@@]2(C)[C@H]1CC(Nc1ccc(S(=O)(=O)Nc2nccc(C)n2)cc1)C1=CCOC1=O (stereo partly drawn) |  |  | 3.56 µM | 12.5 µM | 35.5 µM | 2.33 µM | 4.18 µM | 7.49 µM |  |  |  |  |
| C=C1CC[C@@H]2[C@](C)(COC(C)=O)[C@H](OC(C)=O)CC[C@@]2(C)[C@H]1CC(Nc1ccc(S(=O)(=O)Nc2nccs2)cc1)C1=CCOC1=O (stereo partly drawn) |  |  | 3.8 µM | 14.2 µM | 37.7 µM | 2.36 µM | 4.74 µM | 9.53 µM |  |  |  |  |
